Results taken from ChEMBL document CHEMBL5724801, “EUbOPEN Chemogenomics Library - Multiplex” (2024).
Several values for one entry are separate records, joined by “and”; a condition that tells them apart may be missing. Equal values may be shown once.

Test system: U2OS
Assay: Multiplex assay against U2OS
Assay type: toxicity, cell-based
Conditions: human
In short: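 Per cents of healthy-nucleus cells form the tubulin, mitochondrial-mass and membrane-permeability phenotype values. Live cells were stained at seeding with Hoechst33342, BioTracker Green Microtubule Cytoskeleton Dye, MitoTracker Red and Annexin V Alexa Fluor 680. After compound addition they were imaged on a CQ1 microscope at 37°C and 5% CO2, and CellPathfinder machine-learning gating split them into Hoechst high-intensity objects or normal cells, normal cells into healthy, pyknosed or fragmented nuclei, and pyknosed cells into mitotic or apoptotic.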

[1] = 12 h, 1 µM, compound concentration 1 uM
[2] = 12 h, 10 µM, compound concentration 10 uM
[3] = 24 h, 1 µM, compound concentration 1 uM
[4] = 24 h, 10 µM, compound concentration 10 uM
[5] = 48 h, 1 µM, compound concentration 1 uM
[6] = 48 h, 10 µM, compound concentration 10 uM

CN(C)Cc1cccc(NC(=C2C(=O)Nc3cc(C(N)=O)ccc32)c2ccccc2)c1
Population Apoptotic (%) [1]: 37.78% and 38.1% | Population Fragmented Nuclei (%) [1]: 1.29% and 3.85% | Population Healthy Nuclei (%) [1]: 87.11% and 82.69% | Population Hoechst High Intensity Objects (%) [1]: 0% | Population Membrane Permeable-Phenotype (%) [1]: 1.78% and 2.33% | Population Mitochondria Different-Phenotype (%) [1]: 0.59% and 5.43% | Population Mitotic Cells (%) [1]: 62.22% and 61.9% | Population Normal (%) [1]: 100% | Population Pyknosed Nuclei (%) [1]: 11.6% and 13.46% | Population Tubulin-Different-Phenotype (%) [1]: 1.18% and 0% | Total Cell Count [1]: 388 and 156 | Population Apoptotic (%) [2]: 35.71% and 43.75% | Population Healthy Nuclei (%) [2]: 86.17% and 71.36% | Population Hoechst High Intensity Objects (%) [2]: 0% | Population Membrane Permeable-Phenotype (%) [2]: 3.66% and 11.27% | Population Mitotic Cells (%) [2]: 64.29% and 56.25% | Population Normal (%) [2]: 100% | Population Pyknosed Nuclei (%) [2]: 10.19% and 8.04% | Population Tubulin-Different-Phenotype (%) [2]: 6.48% and 4.93% | Total Cell Count [2]: 412 and 199 | Population Apoptotic (%) [3]: 42% and 39.29% | Population Fragmented Nuclei (%) [3]: 1.87% and 0.52% | Population Healthy Nuclei (%) [3]: 88.81% and 84.97% | Population Hoechst High Intensity Objects (%) [3]: 0% | Population Membrane Permeable-Phenotype (%) [3]: 1.89% and 4.27% | Population Mitochondria Different-Phenotype (%) [3]: 0.42% and 6.1% | Population Mitotic Cells (%) [3]: 58% and 60.71% | Population Normal (%) [3]: 100% | Population Pyknosed Nuclei (%) [3]: 9.33% and 14.51% | Population Tubulin-Different-Phenotype (%) [3]: 1.47% and 0.61% | Total Cell Count [3]: 536 and 193 | Population Apoptotic (%) [4]: 50.75% and 51.72% | Population Healthy Nuclei (%) [4]: 82.77% and 70.62% | Population Hoechst High Intensity Objects (%) [4]: 0% | Population Membrane Permeable-Phenotype (%) [4]: 2.06% and 8.72% | Population Mitotic Cells (%) [4]: 49.25% and 48.28% | Population Normal (%) [4]: 100% | Population Pyknosed Nuclei (%) [4]: 14.26% and 13.74% | Population Tubulin-Different-Phenotype (%) [4]: 4.88% and 2.68% | Total Cell Count [4]: 470 and 211 | Population Apoptotic (%) [5]: 48.91% and 34.38% | Population Fragmented Nuclei (%) [5]: 3.29% and 3.37% | Population Healthy Nuclei (%) [5]: 86.93% and 86.81% | Population Hoechst High Intensity Objects (%) [5]: 0.11% and 0% | Population Membrane Permeable-Phenotype (%) [5]: 1.34% and 2.47% | Population Mitochondria Different-Phenotype (%) [5]: 0.37% and 3.53% | Population Mitotic Cells (%) [5]: 51.09% and 65.62% | Population Normal (%) [5]: 99.89% and 100% | Population Pyknosed Nuclei (%) [5]: 9.78% and 9.82% | Population Tubulin-Different-Phenotype (%) [5]: 1.1% and 0.71% | Total Cell Count [5]: 942 and 326 | Population Apoptotic (%) [6]: 57.52% and 51.28% | Population Healthy Nuclei (%) [6]: 81.24% and 71.84% | Population Hoechst High Intensity Objects (%) [6]: 0% | Population Membrane Permeable-Phenotype (%) [6]: 3.41% and 6.53% | Population Mitochondria Different-Phenotype (%) [6]: 0.33% and 7.54% | Population Mitotic Cells (%) [6]: 42.48% and 48.72% | Population Normal (%) [6]: 100% | Population Pyknosed Nuclei (%) [6]: 14.93% and 14.08% | Population Tubulin-Different-Phenotype (%) [6]: 4.88% and 7.04% | Total Cell Count [6]: 757 and 277

COCCNc1cc(NC(=O)N2CCCc3cc(CN4CCOCC4=O)c(C=O)nc32)ncc1C#N
Population Apoptotic (%) [1]: 30.77% and 39.13% | Population Fragmented Nuclei (%) [1]: 2.11% and 3.05% | Population Healthy Nuclei (%) [1]: 87.63% and 82.93% | Population Hoechst High Intensity Objects (%) [1]: 0% | Population Membrane Permeable-Phenotype (%) [1]: 0.6% and 5.15% | Population Mitochondria Different-Phenotype (%) [1]: 0% and 8.82% | Population Mitotic Cells (%) [1]: 69.23% and 60.87% | Population Normal (%) [1]: 100% | Population Pyknosed Nuclei (%) [1]: 10.26% and 14.02% | Population Tubulin-Different-Phenotype (%) [1]: 0.6% and 0% | Total Cell Count [1]: 380 and 164 | Population Apoptotic (%) [2]: 46.15% and 40% | Population Fragmented Nuclei (%) [2]: 0.86% and 7.8% | Population Healthy Nuclei (%) [2]: 91.64% and 78.01% | Population Hoechst High Intensity Objects (%) [2]: 0% | Population Membrane Permeable-Phenotype (%) [2]: 1.57% and 1.82% | Population Mitochondria Different-Phenotype (%) [2]: 0.31% and 6.36% | Population Mitotic Cells (%) [2]: 53.85% and 60% | Population Normal (%) [2]: 100% | Population Pyknosed Nuclei (%) [2]: 7.49% and 14.18% | Population Tubulin-Different-Phenotype (%) [2]: 1.26% and 0.91% | Total Cell Count [2]: 347 and 141 | Population Apoptotic (%) [3]: 29.17% and 39.13% | Population Fragmented Nuclei (%) [3]: 2.21% and 0.97% | Population Healthy Nuclei (%) [3]: 88.93% and 87.92% | Population Hoechst High Intensity Objects (%) [3]: 0% | Population Membrane Permeable-Phenotype (%) [3]: 1.66% and 3.85% | Population Mitochondria Different-Phenotype (%) [3]: 0% and 4.95% | Population Mitotic Cells (%) [3]: 70.83% and 60.87% | Population Normal (%) [3]: 100% | Population Pyknosed Nuclei (%) [3]: 8.86% and 11.11% | Population Tubulin-Different-Phenotype (%) [3]: 1.04% and 0.55% | Total Cell Count [3]: 542 and 207 | Population Apoptotic (%) [4]: 54.55% and 40.91% | Population Fragmented Nuclei (%) [4]: 1.52% and 9.32% | Population Healthy Nuclei (%) [4]: 91.34% and 77.02% | Population Hoechst High Intensity Objects (%) [4]: 0% | Population Membrane Permeable-Phenotype (%) [4]: 0.95% and 2.42% | Population Mitochondria Different-Phenotype (%) [4]: 0% and 9.68% | Population Mitotic Cells (%) [4]: 45.45% and 59.09% | Population Normal (%) [4]: 100% | Population Pyknosed Nuclei (%) [4]: 7.14% and 13.66% | Population Tubulin-Different-Phenotype (%) [4]: 0.95% and 1.61% | Total Cell Count [4]: 462 and 161 | Population Apoptotic (%) [5]: 32.88% and 50% | Population Fragmented Nuclei (%) [5]: 2.93% and 2.02% | Population Healthy Nuclei (%) [5]: 89.69% and 90.49% | Population Hoechst High Intensity Objects (%) [5]: 0% | Population Membrane Permeable-Phenotype (%) [5]: 1.01% and 2.23% | Population Mitochondria Different-Phenotype (%) [5]: 0.23% and 5.1% | Population Mitotic Cells (%) [5]: 67.12% and 50% | Population Normal (%) [5]: 100% | Population Pyknosed Nuclei (%) [5]: 7.38% and 7.49% | Population Tubulin-Different-Phenotype (%) [5]: 0.56% and 1.27% | Total Cell Count [5]: 989 and 347 | Population Apoptotic (%) [6]: 38.46% and 32.14% | Population Fragmented Nuclei (%) [6]: 3.01% and 6.33% | Population Healthy Nuclei (%) [6]: 86.02% and 81.86% | Population Hoechst High Intensity Objects (%) [6]: 0% | Population Membrane Permeable-Phenotype (%) [6]: 1.4% and 3.09% | Population Mitochondria Different-Phenotype (%) [6]: 0.14% and 6.19% | Population Mitotic Cells (%) [6]: 61.54% and 67.86% | Population Normal (%) [6]: 100% | Population Pyknosed Nuclei (%) [6]: 10.96% and 11.81% | Population Tubulin-Different-Phenotype (%) [6]: 1.68% and 1.03%
